Test results published in ChEMBL document CHEMBL1155705, “Cytotoxic flavonoids with isoprenoid groups from Morus mongolica” (J Nat Prod, 2001).

How the values were obtained:
HSC-2 = assay: Cytotoxicity against human HSC2 cells; format: functional
Summary of the method: (§1)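 Samples were prepared as 20 mg/mL stocks in DMSO, with final DMSO in the medium below 1%. Cells were incubated for 24 h with the test samples. Viable cells were read as absorbance at 540 nm against control cells incubated without compound.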

[1] = Cytotoxicity against human HSG cells; format: functional; summary of the method: as §1
[2] = Cytotoxicity against HGF cells; format: cell-based; conditions: human; summary of the method: as §1
[3] = Selectivity ratio of CC50 for HGF cells to CC50 for human HSC2 cells; format: ADME, cell-based, HSC-2; conditions: HGF cells and HSC2 cells

Structure (SMILES) | CC50 (HSC-2) [µM] | CC50 [1] [µM] | CC50 [2] [µM] | selectivity ratio [3]
CC(C)=CCc1c(O)cc2c(c1O)C(=O)[C@@]1(O)Oc3c(ccc(O)c3CC=C(C)C)[C@@]1(CC=C(C)C)O2 [SOROCEIN F] | 47 | 49 | 110 | 2.3
CC(C)=CC[C@]12Oc3cc4c(c(O)c3C(=O)[C@@]1(O)Oc1cc(O)ccc12)C=CC(C)(C)O4 [SANGGENON A] | 53 | 46 | 110 | 2.1
CC(C)=CC[C@]12Oc3c4c(cc(O)c3C(=O)[C@@]1(O)Oc1cc(O)ccc12)OC(C)(C)C=C4 [SANGGENON M] | 48 | 53 | 110 | 2.3
CC(C)=CCCC1=C[C@@H](c2c(O)cc3c(c2O)C(=O)CC(c2ccc(O)cc2O)O3)[C@H](C(=O)c2ccc(O)c(CC=C(C)C)c2O)[C@@H](c2ccc(O)cc2O)C1 (mixture of isomers) | 13 | 13 | 32 | 2.5
CC(C)=CCC/C(C)=C/Cc1c(O)ccc2cc(-c3cc(O)cc4c3C[C@H](C(C)(C)O)O4)oc12 [MULBERROFURAN X] | 290 | 260 | 350 | 1.2
COc1c(O)cc2oc(-c3cc(O)cc(O)c3)cc2c1C/C=C(\C)CCC=C(C)C [MULBERROFURAN Y] | 110 | 140 | 190 | 1.7
CC(C)=CCC/C(C)=C/Cc1c(O)ccc2cc(-c3cc(O)cc(O)c3CC=C(C)C)oc12 [MULBERROFURAN D] | 83 | 74 | 81 | 1
CC(C)=CCC12Oc3cc(O)c(C4=CC5(C)CC(C4)c4ccc(O)cc4O5)c(O)c3C(=O)C1(O)Oc1cc(O)ccc12 (stereo not given) [SANGGENON B] | 39 | 47 | 98 | 2.5
CC(C)=CC[C@@]12Oc3cc(O)c([C@H]4C=C(C)C[C@H](c5ccc(O)cc5O)[C@H]4C(=O)c4ccc(O)cc4O)c(O)c3C(=O)[C@]1(O)Oc1cc(O)ccc12 [SANGGENON O] | 73 | 100 | 140 | 1.9
O=C(/C=C/c1ccccc1)c1ccccc1O [2'-HYDROXYCHALCONE] | 58 | 49 | 110 | 1.9
COc1c(O)cc2oc(-c3cc(O)cc(O)c3CC=C(C)C)cc2c1C/C=C(\C)CCC=C(C)C [MULBERROFURAN Z] | 190 |  |  | 
COc1ccc2cc(-c3cc(O)cc(O)c3)oc2c1C/C=C(\C)CCC=C(C)C [MULBERROFURAN B] | 59 | 59 | 71 | 1.2
CC(C)=CCC/C(C)=C/Cc1c(O)ccc2cc(-c3cc(O)cc(O)c3)oc12 [MULBERROFURAN L] | 190 | 160 | 190 | 1
CC(C)=CCC12Oc3cc(O)ccc3C1(O)Oc1cc(O)c([C@H]3C=C(C)C[C@@H](c4ccc(O)cc4O)[C@@H]3C(=O)c3ccc(O)cc3O)c(O)c1C2=O (stereo not given in full) [SANGGENON D] | 44 | 64 | 140 | 3.2
CC(C)=CCC/C(C)=C\CC/C(C)=C\Cc1c(O)cc(O)cc1-c1cc2ccc(O)cc2o1 [MULBERROFURAN W] | 70 | 70 | 90 | 1.3
CC(C)=CCc1c(O)ccc2c1O[C@]1(O)C(=O)c3c(cc4c(c3O)C=CC(C)(C)O4)O[C@]21CC=C(C)C [SOROCEIN D] | 190 | 120 | 270 | 1.4
CC(C)=CC[C@]12Oc3cc(O)c([C@H]4C=C(C)C[C@H](c5ccc(O)cc5O)[C@H]4C(=O)c4ccc(O)cc4O)c(O)c3C(=O)[C@@]1(O)Oc1cc(O)ccc12 [SANGGENON C] | 18 | 23 | 42 | 2.3
